Compounds with a hit are over-represented: about 0.77% of the library has one in this group of screens.
bIAP inh = blocks bovine intestinal alkaline phosphatase activity; purified bovine IAP, CDP-star luminescence, 30 min; inhibition, % at 20 µM; 190,000 tested, under 10 active;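 active = over 50% inhibition of intestinal alkaline phosphatase at 20 µM in the single-dose screen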
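Incubation: 30 min reaction at room temperature / Material: purified bovine intestinal alkaline phosphatase (IAP) enzyme / Input: enzyme at 1/65,000,000 dilution / Dosing: 20 µM single dose / Signal: CDP-star luminescence signal / Reagent: CDP-star chemiluminescent phosphatase substrate, 30 µM final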
mIAP activ = mouse IAP activation | actives 0.24% (n = 330,000) | activation factor at 10 µM | muIAP, CDP-Star luminescence, 30 min; stronger effect = higher value; 1 = vehicle-only enzyme signal, 0 = enzyme-free wells;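 active = activation factor of at least 2 at 20 µM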
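Assay system: mouse IAP enzyme / Compound: DMSO-dissolved test compounds / Timing: 30 min, room temperature / Measured by: luminescence from enzymatic CDP-Star hydrolysis / Control set: DMSO-only wells, enzyme-free buffer wells as negative control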
mIAP inh = mouse IAP inhibition | purified mouse IAP, CDP-Star luminescence, 30 min | inhibition, % at 10 µM | actives 0.2% (n = 330,000);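 active = inhibition of at least 40% at 10 µM in the primary screen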;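 note: plate controls were DMSO with enzyme for no effect and no enzyme wells for full effect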
hIAP inh = blocks human intestinal alkaline phosphatase. P09923. purified IAP, CDP-Star luminescence, 30 min. inhibition, % at 10 µM. actives 0.12% (n = 330,000). AID 2544;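 active = inhibition reaching a set limit with compound at 10 µM in the primary screen, cut at about 35% in these data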;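 note: plate controls were DMSO wells with enzyme for no effect and no-enzyme buffer wells for full effect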
Target sequence (P09923 whole entry, looked up): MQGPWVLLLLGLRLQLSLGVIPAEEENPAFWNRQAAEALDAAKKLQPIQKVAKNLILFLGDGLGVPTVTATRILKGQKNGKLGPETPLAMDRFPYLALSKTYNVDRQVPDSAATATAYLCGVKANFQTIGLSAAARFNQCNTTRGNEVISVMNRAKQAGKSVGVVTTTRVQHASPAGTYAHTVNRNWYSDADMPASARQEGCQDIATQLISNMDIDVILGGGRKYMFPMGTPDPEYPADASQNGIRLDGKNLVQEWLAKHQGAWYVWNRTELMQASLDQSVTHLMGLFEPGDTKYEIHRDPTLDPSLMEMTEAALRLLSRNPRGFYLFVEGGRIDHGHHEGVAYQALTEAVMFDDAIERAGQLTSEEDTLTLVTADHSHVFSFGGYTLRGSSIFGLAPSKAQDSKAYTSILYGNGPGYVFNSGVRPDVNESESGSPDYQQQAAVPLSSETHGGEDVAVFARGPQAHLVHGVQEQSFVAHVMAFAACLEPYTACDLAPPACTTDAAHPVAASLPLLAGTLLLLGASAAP
bIAP act = intestinal alkaline phosphatase (bovine) activation; purified bovine IAP, CDP-star luminescence, 30 min; stronger effect = higher value; fold of DMSO-control signal, blank-subtracted; actives 0.17% (n = 200,000); AID 1016; activation factor at 20 µM;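 active = activation factor of 2 or more at 20 µM, a signal rise over negative controls twice the positive control's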
hIAP activ = increases human intestinal alkaline phosphatase activity. P09923. purified human IAP, CDP-Star luminescence, 30 min; stronger effect = higher value; 1 = vehicle-only enzyme, 0 = enzyme-free background. activation factor at 10 µM. actives 0.16% (n = 330,000);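 active = activation factor of the enzyme at least 2-fold when tested at 20 µM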
hIAP act conf = human IAP activation confirmation; shares compounds with hIAP activ; activation (%Activity, negative = activation), % at 8.3 µM; purified IAP, CDP-Star luminescence, 30 min; stronger effect = lower value; AID 434926; actives 10% (n = 880);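 active = at least twofold enzyme activation in any of six single-dose repeats, which the averaged readout prints as negative percent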
Numbers without * were called inactive; . = not tested or not shown; ! = a repeat was not active.

SMILES | bIAP inh | mIAP activ | mIAP inh | hIAP inh | bIAP act | hIAP activ | hIAP act conf
CCS(=O)(=O)N1Cc2ccccc2CC1C(=O)N(C)Cc1ccc(OC)c(F)c1 (stereo unspecified) | . | 0.99 | 1 | 2 | . | 0.98 | .
CCC1CCCCN1C1Sc2ccc(C(=O)OC)cc2NC1=O (stereo unspecified) | -9 | 1.1 | -8 | -100 | 1.1 | 2* | -69*
Cc1ccc(CNC(=O)c2cc(S(=O)(=O)N3CCCCC3)ccc2N2CCOCC2)cc1 | . | 0.97 | 3 | -14 | . | 1.1 | .
CCOC1=C/C(=C/c2c(N)n3nc(S(=O)(=O)CC)sc3nc2=O)C=CC1=O | 20 | 0.61 | 39 | 37* | 0.8 | 0.63 | 27
N#Cc1cc2c(nc1SCc1ccccc1)CCCCC2 | 36 | 1 | -1 | 24 | 0.6 | 0.76 | .
Cc1cc(C(=O)NNC(=O)COc2ccccc2Cl)n[nH]1 | . | 0.88 | 12 | -214 | . | 3.1* | 8
Cc1ccc(C(=O)Nc2ncn[nH]2)cc1 | . | 0.97 | 3 | -112 | . | 2.1* | -8
COc1ccc(CCNC(=O)c2cc(-c3ccc(C)c(C)c3O)n[nH]2)cc1OC | -37 | 1.1 | -8 | -91 | 1.4 | 1.9 | .
NS(=O)(=O)c1ccc2nc(NC(=O)c3ccc4ncsc4c3)sc2c1 | . | 1 | -4 | 36* | . | 0.64 | -19
Nc1c(C(=O)Nc2ccc(Br)cc2)sc2nc(-c3ccco3)ccc12 | 0 | 0.63 | 37 | 31 | 1 | 0.69 | .
CCN(c1ccc(OC)cc1)S(=O)(=O)c1nnc(NC(=O)CC(C)C)s1 | . | 1.1 | -7 | 0 | . | 1 | .
CCCn1c(/C=C/c2ccccc2)nc2ccccc21 | 21 | 0.96 | 4 | -214 | 0.8 | 3.1* | 37
O=C(CCCNC(=O)c1ccc(Cl)cc1)OCc1cccc(Br)c1 | . | 0.98 | 2 | 3 | . | 0.97 | .
Cc1ccc(NC(=O)CCS(=O)(=O)c2cc3c(cc2Cl)NC(=O)CO3)cc1 | . | 0.97 | 3 | 37* | . | 0.63 | -42
Cc1c(Cl)cccc1NC(=O)c1cc(-c2ccccc2O)n[nH]1 | 7 | 1.1 | -8 | -101 | 0.9 | 2* | 5
CCOc1ccc(C(C)NC(=S)NC2CCCCC2)cc1 (stereo unspecified) | 16 | 1.8 | -76 | -23 | 0.8 | 1.2 | .
CN(Cc1ccccc1)C(=O)Nc1ccc(Cl)cc1 | . | 1 | -4 | -102 | . | 2* | -59*
COc1ccc(-n2c(SCCNCCO)nc3sc4c(c3c2=O)CCCC4)cc1 | . | 0.93 | 7 | 10 | . | 0.9 | .
Cc1ccc(NC(=O)CCC(=O)NNC(=S)Nc2ccc(F)cc2F)cc1C | . | 1 | 0 | -123 | . | 2.2* | 7
COc1ccccc1C(=O)N/C(=C\c1cn(S(=O)(=O)N(C)C)c2ccccc12)C(=O)N1CCCC1 | . | 0.92 | 8 | -33 | . | 1.3 | .
CC(=O)Nc1ccc(N/C(N)=N/c2nc(C)cc(C)n2)cc1 | -1 | 1.1 | -6 | 11 | 1 | 0.89 | .
O=C(Nc1ccc(Cl)c(Cl)c1)Oc1ccc(NC(=O)c2ccco2)cc1 | 0 | 2.2* | -120 | -100 | 1 | 2* | -70
CC(C)c1ccc(C(=O)NNC(=O)c2n[nH]c(=O)c3ccccc23)cc1 | . | 0.89 | 11 | -82 | . | 1.8 | .
Cc1ccc(NC(=O)CCN2C(=O)NC3(CCCC3)C2=O)c(C)c1 | . | 0.97 | 3 | -2 | . | 1 | .
CCOC(=O)C1=NNC2C(=O)N(Cc3ccccc3)C(=O)C12 (stereo unspecified) | . | 0.93 | 7 | 4 | . | 0.96 | .
SMILES | bIAP inh | mIAP activ | mIAP inh | hIAP inh | bIAP act | hIAP activ | hIAP act conf
Cc1ccccc1OCCC(=O)N1CCN(S(=O)(=O)c2ccc(Br)cc2)CC1 | . | 0.98 | 2 | 6 | . | 0.94 | .
COc1ccccc1CNC(=O)c1cc(-c2ccccc2)nn1Cc1cc(C)no1 | . | 1.6 | -57 | 2 | . | 0.98 | .
O=C(CNC(=S)N(CCCN1CCOCC1)Cc1cccs1)NCc1ccccc1Cl | . | 1 | -1 | -110 | . | 2.1* | 14
c1ccc(CN(CC2=NCCN2)c2ccccc2)cc1 | -2 | 1.1 | -5 | 19 | 337*! | 0.98 | -47
CCN(CC)CCN=C1CCCc2ccccc2N1 | 10 | 0.95 | 5 | 52* | 0.9 | 0.47 | -22
O=C(CSc1nnc(NC(=O)c2ccc(S(=O)(=O)N3CCOCC3)cc2)s1)Nc1ccccc1C(F)(F)F | -13 | 1 | -4 | 87* | 1.1 | 0.13 | 0
CCn1cc(C(=O)NCCCOC)c(=O)c2cc(S(=O)(=O)N3CCCC3)ccc21 | . | 0.98 | 2 | 39* | . | 0.61 | -23
COc1ccc(-c2cn3cccnc3n2)cc1NC(=O)C(C)Oc1ccccc1 (stereo unspecified) | . | 0.98 | 2 | -22 | . | 1.2 | .
Cn1cc(S(=O)(=O)Nc2ccc(F)c(Cl)c2)c(=O)n(C)c1=O | . | 1 | -1 | 16 | . | 0.84 | .
O=C(NNc1nc(=O)c2cccnc2s1)c1ccccc1O | 8 | 0.81 | 19 | -186 | 0.9 | 2.9* | 14
COC1=CC(=Cc2c(N)n3nc(CC(=O)N4CCOCC4)sc3nc2=O)C=C(OC)C1=O | . | 0.85 | 15 | 42* | . | 0.58 | -39
COc1ccc(NC(=O)/C(C#N)=C\c2ccc(N3CCOCC3)o2)cc1 | 40 | 0.8 | 20 | 39* | 0.6 | 0.61 | 2
NC(=S)N/N=C/c1cccc(O)c1O | -28 | 1 | -2 | -115 | 1.3 | 2.2* | 5
COc1ccc(NC(=O)NC2(C)CCS(=O)(=O)C2)cc1 (stereo unspecified) | . | 1.1 | -8 | -2 | . | 1 | .
COC(=O)c1cc(C#N)c(Oc2ccccc2OC)nc1C | 4 | 0.95 | 5 | 36* | 1 | 0.64 | 20
O=S(=O)(Nc1cc(Sc2ncn[nH]2)c(O)c2ccccc12)c1ccccc1 | 2 | 0.93 | 7 | -8 | 1 | 1.1 | .
Oc1ccc(N=Nc2c(O)ccc3ccccc23)cc1 | 41 | 0.68 | 32 | 45* | 0.6 | 0.55 | -92*
Cc1cc(C)n(-c2nc(NCCN(C)C)c3c4c(sc3n2)COC(C)(C)C4)n1 | . | 0.88 | 12 | -10 | . | 1.1 | .
CCC(C)C(NC(=O)C1CCC(C)CC1)C(=O)Nc1ccc(OC)cc1 (stereo unspecified) | . | 1.1 | -10 | -15 | . | 1.1 | .
O=C(N/N=C/c1ccccn1)c1cc(C2CC2)[nH]n1 | -59 | 0.79 | 21 | -110 | 1.6 | 2.1* | -22
O=C(NNC(=O)c1nn(-c2ccc(F)cc2)ccc1=O)c1ccc(Cl)cc1 | . | 0.8 | 20 | 13 | . | 0.87 | .
COc1cc(CN2CCN(C(C)C)C(CCO)C2)ccc1OCc1ccccc1 (stereo unspecified) | -14 | 0.91 | 9 | -11 | 1.1 | 1.1 | .
O=C(NCc1ccco1)c1nc2c(nnn2Cc2cccc(Cl)c2)c(=O)[nH]1 | -3 | 1.1 | -9 | -24 | 1 | 1.2 | .

Source: PubChem
